RGS4 inh = human RGS4 inhibition. P49798. HEK293 M3R/RGS4 inducible, Fluo-4 calcium flux; active compounds read high; triggered by carbachol at its EC20. B-score at 10 µM. 310,000 compounds, 0.45% hits. AID 463165;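 active means B-score, a plate-corrected calcium signal, over three deviations above library mean, with baseline fluorescence within five deviations of library mean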;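 further: RGS4 expression induced by doxycycline in cells with stable M3 receptor; B-score is computed from the integrated fluorescence ratio over baseline after carbachol; higher B-score means a larger calcium signal and so more RGS4 inhibition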
Target sequence (P49798 whole entry, looked up): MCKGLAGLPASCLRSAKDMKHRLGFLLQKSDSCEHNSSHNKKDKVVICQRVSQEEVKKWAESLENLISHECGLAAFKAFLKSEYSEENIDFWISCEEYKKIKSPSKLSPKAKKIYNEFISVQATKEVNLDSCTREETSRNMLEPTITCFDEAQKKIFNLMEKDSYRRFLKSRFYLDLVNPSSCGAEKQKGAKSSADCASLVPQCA
MrgX1 agonist = human MrgX1 receptor agonism, primary screen. Q96LB2. MrgX1-HEK293 cells, Fluo-4 calcium fluorescence, agonist mode; active compounds read high. B-score at 10 µM. 310,000 compounds, 0.44% hits;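 active means calcium response B-score plate-corrected fluorescence ratio at least 3 library SD, with starting fluorescence B-score inside 5 SD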
Target sequence (Q96LB2 whole entry, looked up): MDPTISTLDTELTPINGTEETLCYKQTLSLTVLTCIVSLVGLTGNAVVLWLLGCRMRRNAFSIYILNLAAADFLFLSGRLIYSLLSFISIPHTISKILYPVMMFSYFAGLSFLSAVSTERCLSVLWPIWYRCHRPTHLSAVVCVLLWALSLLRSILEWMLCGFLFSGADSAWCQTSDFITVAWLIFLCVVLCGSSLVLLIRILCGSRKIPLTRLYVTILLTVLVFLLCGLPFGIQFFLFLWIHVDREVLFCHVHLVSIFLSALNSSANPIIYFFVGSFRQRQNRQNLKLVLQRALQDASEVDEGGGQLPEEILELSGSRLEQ
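Material: MrgX1-expressing HEK293 cells / Dosing: compound as first of three additions / Incubation: overnight seeding, then 1 h dark dye loading / Signal: Fluo-4 NW calcium fluorescence / Evaluation: B-scored fluorescence response ratio / Benchmarks: positive and negative control wells on each plate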
MrgX1 PAM = human MrgX1 positive allosteric modulation, primary screen; MrgX1-HEK293, Fluo-4 calcium flux, FDSS; active compounds read high; B-score at 10 µM; 310,000 compounds, 0.63% hits; Q96LB2; AID 588675;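 active means plate-corrected calcium response at least 3 library SD above typical, normal starting fluorescence, not activating the receptor alone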;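 further: compound read alongside a low EC10 to EC30 dose of BAM8-22 agonist; peak minus trough fluorescence over baseline measured at the second addition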
MrgX1 antag = blocks BAM8-22 activation of human MrgX1 receptor. Q96LB2. MRGX1-HEK293 calcium flux, Fluo-4, BAM8-22 antagonism; active compounds read low. B-score at 10 µM. 310,000 compounds, 1.3% hits. AID 588676;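 active means calcium-response B-score plate-corrected more than 3 library SD below zero, starting fluorescence within 5 deviations, no agonist response on first addition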;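 further: peak minus trough fluorescence over baseline after final BAM8-22 challenge near maximal dose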
RGS4 act = potentiators or activators of RGS4. HEK293 M3R/inducible RGS4, carbachol calcium flux Fluo4; active compounds read low. B-score at 10 µM. 310,000 compounds, 0.92% hits. AID 463111;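 active means B-score of the integrated calcium signal more than 4 SD below the library mean, with starting fluorescence not abnormally high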;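 further: negative B-score means reduced calcium response which marks RGS4 activation or potentiation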
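Material: Inducible-RGS4 HEK293 cells carrying M3 receptor; also added: carbachol at ECmax as muscarinic agonist stimulus; incubation: compound preincubation 20 min at room temperature before agonist; signal: Fluo4-AM (2 µM) calcium-flux fluorescence, kinetic read; measure: integrated calcium ratio converted to B score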
RGS4 block valid = validation of RGS4 inhibitors. shares compounds with RGS4 inh. HEK293 M3R/RGS4, carbachol calcium Fluo-4 fluorescence; carbachol added at its EC20; 0 = buffer wells, 100 = carbachol control. calcium response, % at 10 µM. 1,700 compounds, 65% hits;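 active means duplicate-averaged calcium response above the buffer-only control mean plus 5 SD of those controls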;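 further: integrated fluorescence ratio F max minus min over baseline F0; higher response in RGS4-induced cells means RGS4 inhibition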
M3R Ca ctr = checks RGS4 inhibitor effects in non-induced HEK293 M3R cells; AID 493000; carbachol calcium Fluo-4; submaximal (EC20) carbachol stimulus; buffer wells 0%, carbachol control wells 100%; activity (percent), % at 10 µM; 1,900 compounds, 20% hits; shares compounds with RGS4 inh; call rule not given here;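 further: RGS4 induction absent so cells express M3R without RGS4; higher means more calcium signal and flags a non-specific hit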
M3R basal Ca ctr = second counter-screen for RGS4 inhibitors: non-induced cells without carbachol; shares compounds with RGS4 inh; HEK293 M3R/RGS4 non-induced, Fluo-4 calcium, no carbachol; normalised: buffer wells 0%, carbachol wells 100%; calcium response (agonist-mode artifact), % at 10 µM; 1,900 compounds, 22% hits; AID 493001;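 active means duplicate-averaged calcium rise in uninduced cells above buffer wells' mean plus 5 SD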
MrgX1 ag confirm = reconfirmed activator of human MrgX1 receptor signaling. shares compounds with MrgX1 agonist. MrgX1-HEK293, Fluo-4 calcium fluorescence, FDSS. activation, % at 10 µM. 600 compounds, 78% hits. AID 602412;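 active means calcium signal rise, corrected for plate position, at least 3 library SD high, with starting brightness within 5 such deviations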
MrgX1 allo conf = human MrgX1 positive allosteric modulation, re-confirmation | 1,200 compounds, 13% hits | MrgX1-HEK293, Fluo-4 calcium fluorescence, FDSS | shares compounds with MrgX1 PAM | activation (ratio percentage), % at 10 µM;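 active means ratio at least 3 SD above the weak peptide control, stable starting fluorescence, no direct agonism earlier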;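 further: compound followed by low BAM8-22 agonist challenge near EC20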
MrgX1 ant reconf = reconfirmed antagonist of human MrgX1 receptor signaling; shares compounds with MrgX1 antag; MrgX1-HEK293, BAM8-22 calcium flux, Fluo-4; active compounds read low; remaining BAM8-22 calcium response % of control (active compounds read low), % at 10 µM; 2,300 compounds, 19% hits;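 active means remaining agonist calcium response no higher than 100% minus 3 SD of agonist-only control wells, with starting fluorescence near control levels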;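 further: agonist BAM8-22 given at a near maximal EC90 to ECmax level; peak minus minimum fluorescence divided by baseline after agonist addition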
HEK293 Ca flux = activity in parental HEK293 cells lacking MrgX1. AID 624111. shares compounds with MrgX1 antag. 4,000 compounds, 2% hits. fluorescence ratio F(max-min)/F0 at 10 µM. Fluo-4 calcium fluorescence, FDSS;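 active means duplicate-averaged calcium fluorescence ratio at least three times the standard deviation of buffer wells, a nonspecific response in parental cells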
HEK293 Ca counter = MrgX1 allosteric activator counter-screen hit in parental HEK293 cells. shares compounds with MrgX1 antag. parental HEK293 calcium flux, Fluo-4 fluorescence ratio; active compounds read high. fluorescence ratio F(max-min)/F0 at 10 µM. 4,000 compounds, 0.4% hits;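 active means calcium fluorescence ratio, averaged over duplicates, at least 3 SD of the buffer-well ratio, meaning a nonspecific response in receptor-free cells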;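 further: untransfected parental HEK293 lacking MrgX1 used as counterscreen for MrgX1 allosteric activators; fluorescence change taken during the second addition on a kinetic imager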
HEK293 Ca cntr2 = MrgX1 activator counter-screen hit in parental HEK293 cells; shares compounds with MrgX1 antag; Fluo-4 calcium fluorescence (FDSS); active compounds read high; 4,000 compounds, 8.7% hits; fluorescence ratio F(max-min)/F0 at 10 µM;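 active means calcium fluorescence ratio at least three times the spread of buffer wells, meaning a non-specific response in parental cells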
A number is an active result; – = inactive; · = not tested or not shown. A selection: hits, their analogues and other compounds. The true share with any hit is near 3.5%.

SMILES | RGS4 inh | MrgX1 agonist | MrgX1 PAM | MrgX1 antag | RGS4 act | RGS4 block valid | M3R Ca ctr | M3R basal Ca ctr | MrgX1 ag confirm | HEK293 Ca flux | HEK293 Ca counter | HEK293 Ca cntr2 | others
CCc1ccc(N2CC(C(=O)NC3CCCCC3C)CC2=O)cc1 (centres undefined) | – | – | – | – | – | · | · | · | · | · | · | ·
Cc1ccc(CN=Cc2[nH]c3ccc(Br)c(Cl)c3c2O)cc1 | – | – | – | -6.8 | – | – | – | 48% | · | 0.23 | – | – | MrgX1 ant reconf=–
Oc1ccc(-c2csc(-c3cccnc3)n2)cc1O | – | – | – | – | – | · | · | · | · | · | · | ·
COc1ccc(NS(=O)(=O)c2ccc3nc(COc4ccc(C#N)cc4)[nH]c3c2)cc1 | – | – | – | – | – | · | · | · | · | · | · | ·
Oc1c(C=NCc2ccc(F)cc2)[nH]c2ccc(Br)c(Cl)c12 | 5.7 | 27 | – | – | – | · | · | · | 332% | – | – | 71
CCN(CC)c1ccc(C=C2C(=O)OC3(CCCC3)OC2=O)cc1 | – | 74 | – | – | – | · | · | · | 440% | – | – | 110
O=C(Cc1ccc(Cl)cc1)NNC(=S)NC(=O)c1cccs1 | – | 122 | – | – | – | · | · | · | 316% | – | – | 68
CC(=O)NCc1ccc(C(=O)CCl)cc1 | 6.7 | 35 | – | – | – | 40% | – | 9.5% | 197% | – | – | –
COc1cc(CNc2ccc(N3CCCC3)cc2)cc(Cl)c1OC | – | – | – | -6.1 | – | · | 33% | – | · | – | – | – | MrgX1 ant reconf=–
CCN(CC)c1ccc(Nc2cc3n(c(=O)n2)CCc2cc(OC)c(OC)cc2-3)cc1 | – | – | – | -11 | – | · | 50% | – | · | – | – | – | MrgX1 ant reconf=–
COc1ccc(C2=Nn3c(nnc3-c3ccncc3)SC2)cc1OC | 5.2 | – | 8.2 | – | – | 9.0% | – | – | · | – | – | – | MrgX1 allo conf=–
Cc1ccccc1NC(=O)CSc1ccncc1 | – | – | – | – | – | · | · | · | · | · | · | ·
Cc1ccc(-c2cc(-c3ccccc3[N+](=O)[O-])[nH]n2)c(O)c1 | – | – | – | – | – | · | – | – | · | · | · | ·
N#Cc1nc(-c2ccc(F)cc2)oc1NCc1ccccc1 | – | – | – | – | – | · | · | · | · | · | · | ·
COc1ccc(NC(=S)N(CCN2CCOCC2)C2CCN(C(C)=O)CC2)cc1Cl | – | 69 | – | – | – | · | · | · | – | – | – | –
Cc1cc(S(=O)(=O)N2CCCC2)ccc1OCC(=O)Nc1ccccc1 | – | – | – | – | – | · | · | · | · | · | · | ·
CCOC(=O)c1ccccc1-c1cn2cc(Cl)ccc2n1 | – | 30 | – | – | – | · | · | · | 152% | – | – | –
COc1ccc(C(=O)CCN2CCc3cc(OC)c(OC)cc3C2)cc1 | – | 42 | – | – | – | · | – | 8.5% | – | – | – | –
CC(C)CC(=O)NC(=S)NNC(=O)c1ccc([N+](=O)[O-])cc1 | – | 81 | – | – | – | · | · | · | 280% | – | – | 72
COc1ccc(C2C(C#N)=C(N)Oc3cc(O)ccc32)cc1Cl (centres undefined) | 6.8 | 49 | – | – | – | 20% | 43% | 40% | – | – | – | –
CCSc1n[nH]c2nc3c(c(=O)n12)C1(CCCC1)Cc1ccccc1-3 | – | – | – | – | – | · | – | – | · | · | · | ·
Cn1c2ccccc2c(=O)c2c(=O)n(C3CCCCC3)c(-c3cccs3)nc21 | – | 110 | – | – | – | · | · | · | 596% | – | – | 98
C[N+](C)(C)C/C=C1/COCO1 | 7.3 | 67 | – | – | -9.1 | 14% | – | 386% | 328% | – | – | 67
Cc1ccc2c(CC(=O)N(C)c3c(N)n(Cc4ccccc4)c(=O)[nH]c3=O)coc2c1 | – | – | – | – | – | · | · | · | · | · | · | ·
CCOC(=O)c1ccccc1NC(=O)N1CCn2c(C)ccc2C1CC (centres undefined) | – | – | – | – | – | · | · | · | · | · | · | ·
SMILES | RGS4 inh | MrgX1 agonist | MrgX1 PAM | MrgX1 antag | RGS4 act | RGS4 block valid | M3R Ca ctr | M3R basal Ca ctr | MrgX1 ag confirm | HEK293 Ca flux | HEK293 Ca counter | HEK293 Ca cntr2 | others
Cc1ccc(NC(=O)CSC(N)=O)cc1Cl | 6.1 | – | – | -5 | – | 12% | – | – | · | – | – | – | MrgX1 ant reconf=85%
CCCCCCCOC(=O)C1=C(C)Nc2ncnn2C1c1cccs1 (centres undefined) | – | – | – | – | – | · | · | · | · | · | · | ·
Cc1ccc(-n2nc3c(=O)n(CC(=O)NCc4ccccc4)nc(C)c3c2C)cc1 | – | – | – | – | – | – | – | – | · | · | · | ·
O=C(CNC(=O)C1CCCCC1)Nc1ccccc1 | – | – | – | – | – | · | · | · | · | · | · | ·
CNC[C@@H](Cc1ccccc1)NC[C@@H](CC1CCCCC1)NCCCc1ccccc1 | – | – | – | – | – | · | · | · | · | · | · | ·
O=C(CCN1CCc2ccccc2CC1)c1ccc2c(c1)OCCO2 | 13 | 38 | – | – | – | 20% | – | 26% | 136% | – | – | –
O=C1C(Cl)=C(NS(=O)(=O)c2ccc([N+](=O)[O-])cc2)C(=O)c2ccccc21 | 8.5 | – | 21 | – | – | 42% | – | – | · | – | – | – | MrgX1 allo conf=14%
O=C(CSc1nnc(C2COc3ccccc3O2)o1)N1CCOCC1 (centres undefined) | – | – | – | – | – | · | · | · | · | · | · | ·
CC(C)C(OC(=O)c1cc2sccc2n1C)C(=O)NCC1CCCO1 (centres undefined) | – | – | – | – | – | · | · | · | · | · | · | ·
Cc1nc2sccn2c(=O)c1S(=O)(=O)Nc1ccc(N2CCN(S(C)(=O)=O)CC2)cc1 | – | – | – | – | – | · | · | · | · | · | · | ·
COc1cc(C2(c3ccc(O)c(OC)c3)C(=O)Nc3c(C)cc(Br)cc32)ccc1O | 12 | – | – | -4.6 | – | 43% | – | 25% | · | – | – | – | MrgX1 ant reconf=83%
